What was measured:
Format in all cases: functional
UACC-257 = experiment: Growth inhibition of human UACC257 cells at 10 uM after 48 hrs by coulter counting; details: UACC-257, 48 h, read-out: GI
How it was run: (§1)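 Single-dose screen in the NCI 60 human tumor cell line panel (nine subpanels). Compounds dissolved in DMSO and diluted in phosphate buffered saline, keeping final DMSO below 1%. Added in duplicate wells to cells at 6 × 10⁴ cells/ml. Controls held PBS and DMSO at matching dilutions. Incubated at 37 °C, humidified, 5% CO₂. Reported as percent growth of treated cells.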

UACC-62 = experiment: Growth inhibition of human UACC62 cells at 10 uM after 48 hrs by coulter counting; details: UACC-62, 48 h, read-out: GI; how it was run: as §1
SF-539 = experiment: Growth inhibition of human SF539 cells at 10 uM after 48 hrs by coulter counting; details: SF-539, 48 h, read-out: GI
How it was run: (§2)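 Single-dose primary screen across the full NCI 60-cell-line panel. Stocks were made in DMSO and diluted in PBS to a final DMSO below 1%. Cultures at 6 × 10⁴ cells/ml were run in duplicate wells alongside PBS/DMSO vehicle controls at 37 °C in humidified 5% CO₂. Data were expressed as percent growth of treated cells.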

CCRF-CEM = experiment: Growth inhibition of human CCRF-CEM cells at 10 uM after 48 hrs by coulter counting; details: read-out: GI; how it was run: as §2
HL-60(TB) = experiment: Growth inhibition of human HL-60(TB) cells at 10 uM after 48 hrs by coulter counting; details: HL-60, 48 h, read-out: GI
How it was run: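 Test compound was dissolved in DMSO and diluted in phosphate-buffered saline to a final DMSO level below 1%. Dilutions were plated in duplicate with cell culture at 6 × 10⁴ cells/ml. Vehicle controls held PBS and DMSO at matching dilutions. Incubation was at 37 °C, humidified, under 5% CO₂. Data were reported as percent growth of treated cells.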

K562 = experiment: Growth inhibition of human K562 cells at 10 uM after 48 hrs by coulter counting; details: K562, 48 h, read-out: GI; how it was run: as §2
MOLT-4 = experiment: Growth inhibition of human MOLT4 cells at 10 uM after 48 hrs by coulter counting; details: MOLT-4, 48 h, read-out: GI; how it was run: as §2
RPMI-8226 = experiment: Growth inhibition of human RPMI8226 cells at 10 uM after 48 hrs by coulter counting; details: RPMI-8226, 48 h, read-out: GI; how it was run: as §2
A549 = experiment: Growth inhibition of human A549 cells at 10 uM after 48 hrs by coulter counting; details: A549, 48 h, read-out: GI; how it was run: as §2
EKVX = experiment: Growth inhibition of human EKVX cells at 10 uM after 48 hrs by coulter counting; details: read-out: GI; how it was run: as §2
HOP-62 = experiment: Growth inhibition of human HOP62 cells at 10 uM after 48 hrs by coulter counting; details: HOP-62, 48 h, read-out: GI; how it was run: as §2
NCI-H226 = experiment: Growth inhibition of human NCI-H226 cells at 10 uM after 48 hrs by coulter counting; details: NCI-H226, 48 h, read-out: GI; how it was run: as §2
NCI-H23 = experiment: Growth inhibition of human NCI-H23 cells at 10 uM after 48 hrs by coulter counting; details: NCI-H23, 48 h, read-out: GI; how it was run: as §2
[1] = Growth inhibition of human NCI-322M cells at 10 uM after 48 hrs by coulter counting; details: read-out: GI; how it was run: as §2
NCI-H460 = experiment: Growth inhibition of human NCI-H460 cells at 10 uM after 48 hrs by coulter counting; details: NCI-H460, 48 h, read-out: GI; how it was run: as §2
NCI-H522 = experiment: Growth inhibition of human NCI-H522 cells at 10 uM after 48 hrs by coulter counting; details: NCI-H522, 48 h, read-out: GI; how it was run: as §2
HCT-116 = experiment: Growth inhibition of human HCT116 cells at 10 uM after 48 hrs by coulter counting; details: HCT-116, 48 h, read-out: GI; how it was run: as §2
HCC 2998 = experiment: Growth inhibition of human HCC2998 cells at 10 uM after 48 hrs by coulter counting; details: HCC 2998, 48 h, read-out: GI; how it was run: as §2
HT-29 = experiment: Growth inhibition of human HT-29 cells at 10 uM after 48 hrs by coulter counting; details: HT-29, 48 h, read-out: GI; how it was run: as §2
KM12 = experiment: Growth inhibition of human KM12 cells at 10 uM after 48 hrs by coulter counting; details: KM12, 48 h, read-out: GI; how it was run: as §2
SF-268 = experiment: Growth inhibition of human SF268 cells at 10 uM after 48 hrs by coulter counting; details: SF-268, 48 h, read-out: GI; how it was run: as §2
SF-295 = experiment: Growth inhibition of human SF295 cells at 10 uM after 48 hrs by coulter counting; details: SF-295, 48 h, read-out: GI; how it was run: as §2
SNB-19 = experiment: Growth inhibition of human SNB19 cells at 10 uM after 48 hrs by coulter counting; details: SNB-19, 48 h, read-out: GI; how it was run: as §2
SNB-75 = experiment: Growth inhibition of human SNB75 cells at 10 uM after 48 hrs by coulter counting; details: SNB-75, 48 h, read-out: GI; how it was run: as §2
U-251 = experiment: Growth inhibition of human U251 cells at 10 uM after 48 hrs by coulter counting; details: U-251, 48 h, read-out: GI; how it was run: as §1
LOX IMVI = experiment: Growth inhibition of human LOXIMVI cells at 10 uM after 48 hrs by coulter counting; details: read-out: GI; how it was run: as §2
M14 = experiment: Growth inhibition of human M14 cells at 10 uM after 48 hrs by coulter counting; details: M14, 48 h, read-out: GI; how it was run: as §2
MDA-MB-435 = experiment: Growth inhibition of human MDA-MB-435 cells at 10 uM after 48 hrs by coulter counting; details: MDA-MB-435, 48 h, read-out: GI; how it was run: as §2
SK-MEL-2 = experiment: Growth inhibition of human SK-MEL-2 cells at 10 uM after 48 hrs by coulter counting; details: SK-MEL-2, 48 h, read-out: GI; how it was run: as §2
SK-MEL-28 = experiment: Growth inhibition of human SK-MEL-28 cells at 10 uM after 48 hrs by coulter counting; details: SK-MEL-28, 48 h, read-out: GI; how it was run: as §2
SK-MEL-5 = experiment: Growth inhibition of human SK-MEL-5 cells at 10 uM after 48 hrs by coulter counting; details: SK-MEL-5, 48 h, read-out: GI; how it was run: as §2
IGROV-1 = experiment: Growth inhibition of human IGROV1 cells at 10 uM after 48 hrs by coulter counting; details: IGROV-1, 48 h, read-out: GI; how it was run: as §2
OVCAR-4 = experiment: Growth inhibition of human OVCAR4 cells at 10 uM after 48 hrs by coulter counting; details: OVCAR-4, 48 h, read-out: GI; how it was run: as §2
NCI/ADR-RES = experiment: Growth inhibition of human NCI/ADR-RES cells at 10 uM after 48 hrs by coulter counting; details: read-out: GI; how it was run: as §2
A498 = experiment: Growth inhibition of human A498 cells at 10 uM after 48 hrs by coulter counting; details: A498, 48 h, read-out: GI; how it was run: as §2
ACHN = experiment: Growth inhibition of human ACHN cells at 10 uM after 48 hrs by coulter counting; details: read-out: GI; how it was run: as §2
CAKI-1 = experiment: Growth inhibition of human Caki1 cells at 10 uM after 48 hrs by coulter counting; details: CAKI-1, 48 h, read-out: GI; how it was run: as §2
UO-31 = experiment: Growth inhibition of human UO31 cells at 10 uM after 48 hrs by coulter counting; details: UO-31, 48 h, read-out: GI; how it was run: as §1
DU-145 = experiment: Growth inhibition of human DU145 cells at 10 uM after 48 hrs by coulter counting; details: DU-145, 48 h, read-out: GI; how it was run: as §2
MCF7 = experiment: Growth inhibition of human MCF7 cells at 10 uM after 48 hrs by coulter counting; details: MCF7, 48 h, read-out: GI; how it was run: as §2
BT-549 = experiment: Growth inhibition of human BT549 cells at 10 uM after 48 hrs by coulter counting; details: BT-549, 48 h, read-out: GI; how it was run: as §2
T47D = experiment: Growth inhibition of human T47D cells at 10 uM after 48 hrs by coulter counting; details: read-out: GI; how it was run: as §1

Measured: inhibition of growth at 10 µM

COc1ccc(/C=C2\CCCC3=C2N=C2SC=C(C)N2C3c2ccc(OC)cc2)cc1 (configuration not stated)
13.5%: RPMI-8226
23.3%: UO-31
36%: A498
12.5%: CAKI-1
> 10%: all other assays above

Source: ChEMBL document CHEMBL1926614, “Substituted thiazoles V. synthesis and antitumor activity of novel thiazolo[2,3-b]quinazoline and pyrido[4,3-d]thiazolo[3,2-a]pyrimidine analogues” (2012)
